Values joined by “and” are separate entries in the source; they are usually repeats but may differ in a detail not shown here. Equal entries are not always repeated.
How the values were obtained:
[1] = molecular target: T1, Histamine H1 receptor (Rattus norvegicus, UniProt P31390); assay: Relative potency was recorded in relaxed rat aortic rings with intact endothelium, submaximally precontracted with 15.8 nM U-46,619 value; format: functional, tissue-based, Aorta; settings: read-out: pA2 (converted)
T1 sequence (P31390 whole entry): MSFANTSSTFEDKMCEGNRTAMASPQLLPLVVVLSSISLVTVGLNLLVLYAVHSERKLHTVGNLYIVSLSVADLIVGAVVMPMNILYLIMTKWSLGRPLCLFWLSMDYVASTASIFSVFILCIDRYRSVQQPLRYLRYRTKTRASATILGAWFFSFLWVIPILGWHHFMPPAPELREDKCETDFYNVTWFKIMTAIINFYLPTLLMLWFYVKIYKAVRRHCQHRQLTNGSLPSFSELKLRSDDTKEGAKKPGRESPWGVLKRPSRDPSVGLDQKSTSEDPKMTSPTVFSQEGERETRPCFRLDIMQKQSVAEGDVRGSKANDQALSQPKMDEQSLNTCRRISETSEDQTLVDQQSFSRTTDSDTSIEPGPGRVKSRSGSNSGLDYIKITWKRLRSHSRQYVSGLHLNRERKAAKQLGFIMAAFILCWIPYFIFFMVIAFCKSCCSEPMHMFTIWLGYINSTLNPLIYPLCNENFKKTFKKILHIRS

[2] = molecular target: Histamine H1 receptor (Cavia porcellus) (UniProt P31389); assay: Intrinsic activity was reported in endothelium-denuded guinea pig(pre contracted with PGF-2 alpha) at a concentration of 10 uM; format: functional
Chain of Histamine H1 receptor (Cavia porcellus) (P31389 whole entry): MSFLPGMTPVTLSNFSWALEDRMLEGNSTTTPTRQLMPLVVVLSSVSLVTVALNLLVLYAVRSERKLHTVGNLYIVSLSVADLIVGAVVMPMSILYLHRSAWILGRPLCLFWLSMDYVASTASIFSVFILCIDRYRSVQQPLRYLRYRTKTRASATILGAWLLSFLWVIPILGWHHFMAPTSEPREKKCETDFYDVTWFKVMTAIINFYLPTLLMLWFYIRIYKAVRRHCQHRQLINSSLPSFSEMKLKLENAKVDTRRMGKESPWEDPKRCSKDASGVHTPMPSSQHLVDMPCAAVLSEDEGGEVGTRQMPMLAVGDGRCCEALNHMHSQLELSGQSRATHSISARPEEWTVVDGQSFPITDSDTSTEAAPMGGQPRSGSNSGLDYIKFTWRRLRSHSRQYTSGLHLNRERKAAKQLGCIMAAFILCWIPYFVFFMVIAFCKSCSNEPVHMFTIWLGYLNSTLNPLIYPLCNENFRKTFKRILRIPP
In short: (§1)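 Endothelium-denuded guinea-pig aortic rings, set up as in the contraction assay, challenged twice with PGF2α (10 µM). Rings were precontracted with a threshold PGF2α level (usually 0.4–1.5 µM, 10–20% of the 10 µM response).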

[3] = molecular target: T2, Histamine H1 receptor (Cavia porcellus, UniProt P31389); assay: Relative potency was recorded in endothelium-denuded guinea pig; value ranges from 5.75 to 6.25; format: functional; settings: read-out: pA2 (converted)
T2 sequence (P31389 whole entry): as above
In short: (§2)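 Guinea-pig thoracic aortic rings (2–4 mm), endothelium rubbed off, isometric (10 mN), modified Krebs-Henseleit (1.80 mM Ca2+), 37 °C. Cimetidine, corticosterone and cocaine (30 µM each), prazosin and yohimbine (0.3 µM each) and propranolol (0.1 µM) were present. […] The pEC50 shift was corrected using untreated control preparations.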

[4] = molecular target: T2, Histamine H1 receptor; assay: Relative potency was recorded in endothelium-denuded guinea pig(pre contracted with PGF-2 alpha); value ranges from 5.76 to 6.40; format: functional; settings: read-out: pA2 (converted); in short: as §1
[5] = molecular target: Histamine H1 receptor (Cavia porcellus) (UniProt P31389); settings: 10 uM
[6] = molecular target: Serotonin 3 (5-HT3) receptor; assay: Compound was evaluated for its antagonist affinity towards 5-hydroxytryptamine 3 receptor of guinea pig; format: functional, Cavia porcellus
In short: (§3)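 Functional antagonism assays in guinea-pig tissues, each run with 1 µM mepyramine present: M3 (whole ileum), β1 (right atrium), 5-HT1B (iliac artery), 5-HT3 (quiescent ileal longitudinal muscle with myenteric plexus). Results are given as apparent pA2, or pD'2 when only curve depression occurred.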

[7] = molecular target: T3, Alpha-1D adrenergic receptor (Rattus norvegicus, UniProt P23944); assay: Compound was evaluated for its antagonist affinity towards Alpha-1D adrenergic receptor of rat; format: functional; settings: read-out: pA2 (converted)
T3 sequence (P23944 whole entry): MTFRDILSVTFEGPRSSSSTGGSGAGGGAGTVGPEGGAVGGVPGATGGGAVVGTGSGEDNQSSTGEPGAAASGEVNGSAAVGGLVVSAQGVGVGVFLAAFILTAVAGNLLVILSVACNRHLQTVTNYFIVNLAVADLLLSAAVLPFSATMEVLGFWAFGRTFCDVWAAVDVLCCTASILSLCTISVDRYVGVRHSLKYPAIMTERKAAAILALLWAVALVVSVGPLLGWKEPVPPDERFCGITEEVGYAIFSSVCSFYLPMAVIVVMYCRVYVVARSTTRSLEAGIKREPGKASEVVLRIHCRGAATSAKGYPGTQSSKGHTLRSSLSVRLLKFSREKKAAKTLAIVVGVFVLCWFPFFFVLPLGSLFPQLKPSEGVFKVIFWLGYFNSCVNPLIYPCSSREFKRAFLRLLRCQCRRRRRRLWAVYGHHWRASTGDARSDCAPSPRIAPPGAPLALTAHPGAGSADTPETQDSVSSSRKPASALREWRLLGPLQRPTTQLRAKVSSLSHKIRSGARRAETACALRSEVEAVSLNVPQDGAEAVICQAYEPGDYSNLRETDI
In short: (§4)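 Functional antagonism in rat tissues: α1D (thoracic aorta), 5-HT2A (tail artery), 5-HT4 (oesophageal tunica muscularis mucosae). Results are given as apparent pA2 from single-concentration rightward shifts, or pD'2 when only curve depression occurred.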

[8] = molecular target: Beta-1 adrenergic receptor (Cavia porcellus, UniProt B0FL73); assay: Compound was evaluated for its antagonist affinity towards Beta-1 adrenergic receptor of guinea pig; format: functional; settings: read-out: pA2 (converted); in short: as §3
Chain of Beta-1 adrenergic receptor (B0FL73 whole entry): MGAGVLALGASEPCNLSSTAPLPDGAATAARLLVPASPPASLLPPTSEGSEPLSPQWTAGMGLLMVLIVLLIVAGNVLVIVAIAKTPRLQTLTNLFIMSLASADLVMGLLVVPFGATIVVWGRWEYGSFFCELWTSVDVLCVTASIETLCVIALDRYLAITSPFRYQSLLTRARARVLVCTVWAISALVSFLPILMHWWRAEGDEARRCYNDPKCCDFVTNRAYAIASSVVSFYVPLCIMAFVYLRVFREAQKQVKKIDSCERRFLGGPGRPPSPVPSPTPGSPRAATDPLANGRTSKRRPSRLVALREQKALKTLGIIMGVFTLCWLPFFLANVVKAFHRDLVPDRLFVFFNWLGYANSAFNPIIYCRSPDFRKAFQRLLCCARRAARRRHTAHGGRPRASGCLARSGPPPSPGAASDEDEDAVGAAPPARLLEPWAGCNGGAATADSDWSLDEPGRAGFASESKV

[9] = molecular target: Histamine H1 receptor (Rattus norvegicus) (UniProt P31390); assay: The compound was evaluated for intrinsic activity in relaxed rat aortic rings with intact endothelium, submaximally precontracted with 15.8 nM U-46,619; format: functional, tissue-based; set-up: unit not given here; settings: Aorta
Target sequence in this assay (P31390 whole entry): as the sequence (P31390 whole entry) above

[10] = molecular target: T1, Histamine H1 receptor; assay: Effective concentration for agonism activity in relaxed rat aortic rings with intact endothelium, submaximally precontracted with 15.8 nM U-46,619; format: functional, tissue-based, Aorta
[11] = molecular target: Histamine H3 receptor (Cavia porcellus, UniProt Q9JI35); assay: Compound was evaluated for its antagonist affinity towards Histamine H3 receptor of guinea pig; format: functional; settings: read-out: pA2 (converted)
Chain of Histamine H3 receptor (Q9JI35 whole entry): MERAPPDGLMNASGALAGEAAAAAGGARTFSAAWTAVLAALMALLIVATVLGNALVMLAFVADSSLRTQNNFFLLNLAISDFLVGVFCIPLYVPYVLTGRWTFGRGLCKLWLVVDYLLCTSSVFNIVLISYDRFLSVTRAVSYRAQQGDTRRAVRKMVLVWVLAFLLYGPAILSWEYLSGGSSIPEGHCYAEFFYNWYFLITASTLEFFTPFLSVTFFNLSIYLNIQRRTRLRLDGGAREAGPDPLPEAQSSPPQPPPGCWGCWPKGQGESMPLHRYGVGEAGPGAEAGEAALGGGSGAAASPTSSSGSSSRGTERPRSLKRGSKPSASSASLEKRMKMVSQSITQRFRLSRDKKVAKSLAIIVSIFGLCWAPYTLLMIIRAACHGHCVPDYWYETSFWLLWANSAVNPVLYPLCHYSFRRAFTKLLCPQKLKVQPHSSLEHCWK
In short: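 Electrically stimulated guinea-pig ileal longitudinal muscle with myenteric plexus, isometric (7.5 mN). Cumulative (R)-α-methylhistamine curves were run with and without test compound (20 min), with 1 µM mepyramine present. Values were apparent pA2, or pD'2 where curves were depressed.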

[12] = molecular target: T2, Histamine H1 receptor; assay: Compound was evaluated for mepyramine antagonism effects in guinea pig aorta (contraction) at a mepyramine concentration of 100 nM; format: functional, tissue-based; settings: read-out: pA2 (converted)
In short: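 Guinea-pig aortic rings with endothelium damaged, isometric (10 mN), 37 °C Krebs-Henseleit. Agonist curves were run with mepyramine (100 nM, about 60 min) after threshold PGF2α precontraction. Apparent pA2 = −log c + log(r−1).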

[13] = molecular target: T2, Histamine H1 receptor; assay: Antagonism of guinea pig ileum contraction at 100 nM mepyramine; format: functional, tissue-based; settings: read-out: pA2 (converted)
In short: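 Guinea-pig whole ileal segments (2.0–2.5 cm), isotonic, preload 0.5 g, Tyrode's at 37 °C, 95% O2/5% CO2, with 0.1 µM atropine throughout. […] Apparent pA2 = −log c + log(r−1); full pA2 from Schild plot, slope fixed at 1.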

[14] = molecular target: Histamine H2 receptor (Cavia porcellus, UniProt P47747); assay: Compound was evaluated for its antagonist affinity towards Histamine H2 receptor of guinea pig; format: functional; settings: read-out: pA2 (converted)
Chain of Histamine H2 receptor (P47747 whole entry): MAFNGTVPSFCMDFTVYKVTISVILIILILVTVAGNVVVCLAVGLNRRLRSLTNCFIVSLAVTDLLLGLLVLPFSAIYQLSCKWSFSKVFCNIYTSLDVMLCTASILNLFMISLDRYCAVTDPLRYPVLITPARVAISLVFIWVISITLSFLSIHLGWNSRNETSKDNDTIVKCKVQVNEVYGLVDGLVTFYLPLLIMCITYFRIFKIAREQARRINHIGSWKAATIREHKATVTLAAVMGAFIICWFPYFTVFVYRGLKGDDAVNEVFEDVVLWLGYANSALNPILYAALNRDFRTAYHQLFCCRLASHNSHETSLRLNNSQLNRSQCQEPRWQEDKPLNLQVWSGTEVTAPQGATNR

[15] = molecular target: Histamine H1 receptor (Cavia porcellus) (UniProt P31389); assay: Negative logarithm of receptor dissociation constant Kp was reported in guinea pig ileum whole segment; format: functional, tissue-based
In short: (§5)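 Guinea-pig ileum (0.1 µM atropine, 37 °C Tyrode's). […] Where several partial-agonist concentrations were used, the overall value comes from a Kaumann-Marano plot with slope constrained to unity.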

[16] = molecular target: T2, Histamine H1 receptor; assay: Effective concentration for agonism activity in Endothelium-Denuded guinea pig aortic segment; format: functional, tissue-based, Aorta; in short: as §2
[17] = molecular target: T2, Histamine H1 receptor; assay: Effective concentration for agonism activity in endothelium-denuded guinea pig aortic segment; format: functional, tissue-based, Aorta; in short: as §2
[18] = molecular target: T2, Histamine H1 receptor; assay: Effective concentration for agonist activity in guinea pig ileum whole segment; format: functional, tissue-based
[19] = molecular target: Muscarinic acetylcholine receptor M3 (Cavia porcellus, UniProt Q8VH26); assay: Compound was evaluated for its antagonist affinity towards Muscarinic acetylcholine receptor M3 of guinea pig; format: functional; settings: read-out: pA2 (converted); in short: as §3
Chain of Muscarinic acetylcholine receptor M3 (Q8VH26 whole entry): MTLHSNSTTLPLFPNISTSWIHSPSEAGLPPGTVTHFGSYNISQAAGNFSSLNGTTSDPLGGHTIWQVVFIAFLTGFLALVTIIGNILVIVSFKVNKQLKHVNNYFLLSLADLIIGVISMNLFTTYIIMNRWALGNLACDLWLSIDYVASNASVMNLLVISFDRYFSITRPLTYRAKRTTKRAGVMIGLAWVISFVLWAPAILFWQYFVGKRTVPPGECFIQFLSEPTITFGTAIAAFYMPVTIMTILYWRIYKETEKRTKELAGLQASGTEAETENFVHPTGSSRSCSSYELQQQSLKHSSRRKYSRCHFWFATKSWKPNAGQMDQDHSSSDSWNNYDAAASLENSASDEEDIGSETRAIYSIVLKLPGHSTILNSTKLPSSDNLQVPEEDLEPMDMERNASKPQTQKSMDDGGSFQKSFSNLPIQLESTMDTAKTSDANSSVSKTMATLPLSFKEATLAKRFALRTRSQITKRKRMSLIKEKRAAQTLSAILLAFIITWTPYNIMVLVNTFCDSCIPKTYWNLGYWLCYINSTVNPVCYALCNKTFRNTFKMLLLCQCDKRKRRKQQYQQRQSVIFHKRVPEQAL

[20] = molecular target: 5-hydroxytryptamine receptor 2A (Rattus norvegicus, UniProt P14842); assay: Compound was evaluated for its antagonist affinity towards 5-hydroxytryptamine 2A receptor of rat; format: functional; settings: read-out: pA2 (converted); in short: as §4
Chain of 5-hydroxytryptamine receptor 2A (P14842 whole entry): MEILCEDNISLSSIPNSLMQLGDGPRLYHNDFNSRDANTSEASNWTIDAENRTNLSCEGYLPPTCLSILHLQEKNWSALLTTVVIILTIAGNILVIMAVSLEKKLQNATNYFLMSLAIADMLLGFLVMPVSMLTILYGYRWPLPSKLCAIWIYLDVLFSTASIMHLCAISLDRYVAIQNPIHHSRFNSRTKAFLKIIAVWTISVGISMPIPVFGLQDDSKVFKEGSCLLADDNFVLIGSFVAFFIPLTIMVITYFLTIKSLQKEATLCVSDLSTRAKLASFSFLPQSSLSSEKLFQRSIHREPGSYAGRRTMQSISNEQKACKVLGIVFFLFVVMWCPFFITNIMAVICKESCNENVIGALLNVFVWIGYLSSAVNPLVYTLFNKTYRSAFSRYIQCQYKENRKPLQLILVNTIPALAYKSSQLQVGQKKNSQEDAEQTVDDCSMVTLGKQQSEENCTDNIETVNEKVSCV

[21] = molecular target: 5-hydroxytryptamine receptor 4 (Rattus norvegicus, UniProt Q62758); assay: Compound was evaluated for its antagonist affinity towards 5-hydroxytryptamine 4 receptor of rat; format: functional; settings: read-out: pA2 (converted); in short: as §4
Chain of 5-hydroxytryptamine receptor 4 (Q62758 whole entry): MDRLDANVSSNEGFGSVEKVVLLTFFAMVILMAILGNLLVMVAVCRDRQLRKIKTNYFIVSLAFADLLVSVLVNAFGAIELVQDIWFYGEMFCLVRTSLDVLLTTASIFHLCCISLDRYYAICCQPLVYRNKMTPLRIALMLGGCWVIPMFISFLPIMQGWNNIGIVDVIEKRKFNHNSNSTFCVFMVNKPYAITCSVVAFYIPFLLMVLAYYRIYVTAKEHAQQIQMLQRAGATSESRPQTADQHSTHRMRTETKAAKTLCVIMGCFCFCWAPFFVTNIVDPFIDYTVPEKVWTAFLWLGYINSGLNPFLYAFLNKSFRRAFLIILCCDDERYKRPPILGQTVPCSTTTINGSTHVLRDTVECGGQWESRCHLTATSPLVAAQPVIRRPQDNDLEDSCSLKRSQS

[22] = molecular target: 5-hydroxytryptamine receptor 1B (Cavia porcellus); assay: Compound was evaluated for its antagonist affinity towards 5-hydroxytryptamine 1B receptor of guinea pig; settings: read-out: pA2 (converted)
[23] = molecular target: Histamine H1 receptor (Rattus norvegicus) (UniProt P31390); assay: Compound was evaluated for mepyramine antagonism effects in rat aorta (relaxation) at a mepyramine concentration of 100 nM; settings: read-out: pA2 (converted)
Target sequence in this assay (P31390 whole entry, looked up): as the sequence (P31390 whole entry) above

[24] = molecular target: Histamine H1 receptor (Cavia porcellus) (UniProt P31389); assay: Negative logarithm of receptor dissociation constant Kp was reported; format: functional; in short: as §5
[25] = molecular target: Histamine H1 receptor (Cavia porcellus) (UniProt P31389); assay: Intrinsic activity was reported in guinea pig ileum whole segment.; format: functional, tissue-based
[26] = molecular target: Histamine H1 receptor (Cavia porcellus) (UniProt P31389); assay: Relative potency in guinea pig ileum whole segment; value ranges from 0.4 to 0.6; format: functional, tissue-based
[27] = molecular target: Histamine H1 receptor (Cavia porcellus) (UniProt P31389); assay: Antagonist effects was studied on contraction of guinea-pig ileum preparation; value ranges from 3 to 30; f means observed by Kaumann-Marano plot; format: functional, tissue-based
[28] = molecular target: Histamine H1 receptor (Cavia porcellus) (UniProt P31389); assay: concentration of mepyramine was determined; value ranges from 1 to 30; format: functional
In short: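 Guinea-pig ileum segments (either sex), mounted isotonically (0.5 g preload) at 37 °C in aerated Tyrode's with 0.1 µM atropine. […] Full pA2 was taken from an Arunlakshana-Schild plot with the slope constrained to unity.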

[29] = molecular target: Histamine H1 receptor (Rattus norvegicus) (UniProt P31390); assay: Intrinsic activity of the histamine as reported in relaxed rat aortic rings with intact endothelium, submaximally precontracted with 15.8 nM U-46,619; format: functional, tissue-based; settings: Aorta
Target sequence in this assay (P31390 whole entry): as above

[30] = molecular target: Histamine H1 receptor (Rattus norvegicus) (UniProt P31390); assay: maximum relaxation evoked by carbachol in relaxed rat aortic rings with intact endothelium, submaximally precontracted with 15.8 nM U-46,619; format: functional, tissue-based; settings: Aorta
Target sequence in this assay (P31390 whole entry): as above

[31] = molecular target: Histamine H1 receptor (Cavia porcellus) (UniProt P31389); assay: The compound was evaluated for intrinsic activity i.e. maximum histamine controls relative to contraction evoked by 10 uM PGF2-alpha; format: functional; in short: as §1
[32] = molecular target: Histamine H1 receptor (Cavia porcellus) (UniProt P31389); assay: Negative logarithm of receptor dissociation constant Kp was reported guinea pig ileal whole segment; format: functional; in short: as §5
[33] = molecular target: Histamine H1 receptor (Cavia porcellus) (UniProt P31389); assay: Intrinsic activity was reported in guinea pig ileum whole segment; format: functional, tissue-based
[34] = molecular target: Histamine H1 receptor (Cavia porcellus) (UniProt P31389); assay: The compound was evaluated for intrinsic activity i.e. second curves of histamine controls set to 100%, aorta primed with histamine; termed: intrinsic activity

NCCc1c[nH]c(CCCCC(c2ccccc2)c2ccccc2)n1
Kb [1]: 1.07 µM | Emax [2]: 0 | Kb [3]: 1 µM | Kb [4]: 0.832 µM | Emax [5]: 0

CN(C)CCc1c[nH]c(CCC(c2ccccc2)c2ccccc2)n1
pA2 [6]: < 5.8 | Kb [7]: 7.76 µM | Kb [8]: 26.3 µM | Emax [9]: 51 and 55 | EC50 [10]: 0.17 µM | Kb [11]: > 1.58 µM | Kb [12]: 0.00251 µM | Kb [13]: 0.000776 µM and 0.00138 µM | Kb [14]: 26.3 µM | pKp [15]: 6.4 | EC50 [16]: 0.12 µM | EC50 [17]: 0.832 µM | EC50 [18]: 0.0832 µM | Kb [19]: 1.15 µM | Kb [20]: 3.72 µM | Kb [21]: > 1.58 µM | Kb [22]: > 31.6 µM | Kb [23]: 0.0105 µM

NCCc1c[nH]c(CC(c2ccccc2)c2ccccc2)n1
pKp [24]: 3.87 | Emax [25]: 50 | Relative potency [26]: 0.5 | EC50 [18]: 40.7 µM

NCCc1c[nH]c(CCC(c2ccccc2)c2ccccc2)n1
pA2 [6]: < 5.7 | Concentration [27]: 30 µM | Concentration [28]: 30 nM | Emax [29]: 50 | Emax [30]: 46 | Emax [31]: 84 | pKp [32]: 6.04 | Emax [33]: 100 | Emax [34]: 72
